Common to all, as to format: functional
The subject of test [1] is A549. Kind of test: Antiproliferative activity against human A549 assessed as growth inhibition after 48 hrs by SRB assay. The conditions noted are these: A549, 48 h. The procedure, abridged: (§1)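 Cells kept in RPMI 1640 with 10% FBS, nonessential amino acids and penicillin/streptomycin, seeded and cultured overnight. Six wells fixed with 10% TCA at drug addition (T0). Compound exposure 48 h, then TCA fixation, 0.4% SRB in 1% acetic acid 10 min at room temperature, dye dissolved in 10 mM Tris base, OD 515 nm. Growth computed from T0, control and treated readings. GI50 is the concentration giving 50% growth inhibition. Doxorubicin served as positive control.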
Background: The SRB assay estimates cell density from bound dye.

For test [2], the system named is AGS. Kind of test: Antiproliferative activity against human AGS assessed as growth inhibition after 48 hrs by SRB assay. The procedure, abridged: as §1
The test system of test [3] is HT-29. Kind of test: Antiproliferative activity against human HT-29 assessed as growth inhibition after 48 hrs by SRB assay. The conditions noted are these: HT-29, 48 h. The procedure, abridged: as §1
Test [4] concerns PC-3. Kind of test: Antiproliferative activity against human PC3 assessed as growth inhibition after 48 hrs by SRB assay. The settings on record: PC-3, 48 h. The procedure, abridged: as §1

The record followed here is ChEMBL document CHEMBL1909614, “5-deoxyflavones with cytotoxic activity from Mimosa diplotricha” (2011).

Each structure is given as a SMILES string. A value given as a limit tells only on which side of the number the result lay.

On to `COc1ccc(-c2oc3c(OC)c(OC)ccc3c(=O)c2OC)cc1O` [DIPLOTRIN B], for which the GI50 (as a rule, the concentration giving 50% growth inhibition) was 2.7 µM in test [1], 1.7 µM in test [2], 7.5 µM in test [3] and 20.8 µM in test [4].

With `COc1ccc2c(=O)cc(-c3cc(OC)c(OC)cc3O)oc2c1` [DIPLOTRIN C], the GI50 in test [1], in test [2], in test [3] and in test [4] was more than 10 µM each time.

As to `COc1cc(O)c(-c2oc3c(OC)c(OC)ccc3c(=O)c2OC)cc1O` [DIPLOTRIN A], the GI50 in test [1], in test [2], in test [3] and in test [4] was more than 10 µM each time.

Take `COc1cccc2c1C(=O)c1c(O)c3c(c(O)c1C2=O)C[C@@](O)(C(=O)CO)C[C@@H]3O[C@H]1C[C@H](N)[C@H](O)[C@H](C)O1` [DOXORUBICIN]: the GI50 in test [1] was 0.27 µM; in test [2], 0.01 µM; in test [3], 0.12 µM; in test [4] it was 0.09 µM.

On to `COc1cc([C@H]2Oc3cc(-c4cc(=O)c5c(O)cc(O)cc5o4)ccc3O[C@@H]2CO)cc(OC)c1O`, for which the GI50 in test [1] amounted to 20.3 µM; in test [2], 24.8 µM; in test [3], 4.1 µM; in test [4] it was 2.3 µM.

Take `COc1ccc2c(c1O)COc1c-2oc2c(OC)c(OC)ccc2c1=O`: the GI50 in test [1], in test [2], in test [3] and in test [4] was more than 10 µM in each case.
